Laboratory results published in ChEMBL document CHEMBL1154117, “Synthesis and evaluation of a novel series of quinoline derivatives with immunosuppressive activity” (Bioorg Med Chem, 2009).

Legend:
Splenocyte [1] = test: Immunosuppressive activity against concanavalin A-induced BALB/c mouse splenocytes assessed as inhibition of [3H]thymidine incorporation at 30 uM by liquid scintillation counting; type: functional
[2] = Immunosuppressive activity in BALB/c mouse splenocytes assessed as inhibition of concanavalin A-induced cell proliferation at 100 uM after 48 hrs by MTT assay; type: functional; settings: Splenocyte
In short: (§1)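 Spleen cells (5 × 10⁵) from male BALB/c mice aged 6–8 weeks, erythrocytes lysed, stimulated with ConA 5 μg/mL in RPMI-1640/10% FBS. Compounds diluted from DMSO stock. ConA-stimulated cells used as control. Proliferation read by MTT added 4 h before end of culture, SDS/DMF lysis for 6 h, absorbance at 570 nm.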

[3] = Immunosuppressive activity in BALB/c mouse splenocytes assessed as inhibition of concanavalin A-induced cell proliferation at 30 uM after 48 hrs by MTT assay; type: functional; settings: Splenocyte; in short: as §1
[4] = Cytotoxicity against BALB/c mouse splenocytes at 30 uM after 48 hrs by MTT assay; type: cell-based, Splenocyte; settings: read-out: INH
In short: (§2)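 BALB/c spleen single-cell suspension, erythrocytes depleted with Tris-buffered NH4Cl (0.155 M NH4Cl, 16.5 mM Tris, pH 7.2). Cells cultured in RPMI-1640 with 10% FBS and compound diluted from DMSO stock (0.1% DMSO in control). Medium-alone cells served as control. MTT (5 mg/mL) added 4 h before end of culture, then SDS/DMF lysis buffer (pH 7.2) for 6 h. Absorbance read at 570 nm and growth inhibition % calculated.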

T-cell [5] = test: Immunosuppressive activity against concanavalin A-induced BALB/c mouse splenocytes assessed as T-cells activation at 1 uM after 24 hrs by FACS assay; type: functional
In short: (§3)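 Male BALB/c splenocytes (6–8 weeks), 5 × 10⁵, stimulated with ConA 5 μg/mL, with or without compound. After 24 h, cells washed twice in cold PBS and stained with CD25-FITC and CD4-APC for 30 min at 4 °C. Washed again and analysed by flow cytometry as the CD4+CD25+/CD4+ percentage.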

T-cell [6] = test: Immunosuppressive activity against concanavalin A-induced BALB/c mouse splenocytes assessed as T-cells activation at 30 uM after 24 hrs by FACS assay; type: functional; in short: as §3
Splenocyte [7] = test: Immunosuppressive activity against concanavalin A-induced BALB/c mouse splenocytes assessed as inhibition of [3H]thymidine incorporation at 1 uM by liquid scintillation counting; type: functional
T-cell [8] = test: Immunosuppressive activity against concanavalin A-induced BALB/c mouse splenocytes assessed as T-cells activation at 3 uM after 24 hrs by FACS assay; type: functional; in short: as §3
[9] = Immunosuppressive activity in BALB/c mouse splenocytes assessed as inhibition of concanavalin A-induced cell proliferation at 10 uM after 48 hrs by MTT assay; type: functional; settings: Splenocyte; in short: as §1
Splenocyte [10] = test: Immunosuppressive activity against concanavalin A-induced BALB/c mouse splenocytes assessed as inhibition of [3H]thymidine incorporation at 10 uM by liquid scintillation counting; type: functional
[11] = Cytotoxicity against BALB/c mouse splenocytes at 100 uM after 48 hrs by MTT assay; type: cell-based, Splenocyte; settings: read-out: INH; in short: as §2
[12] = Cytotoxicity against BALB/c mouse splenocytes at 10 uM after 48 hrs by MTT assay; type: cell-based, Splenocyte; settings: read-out: INH; in short: as §2
T-cell [13] = test: Immunosuppressive activity against concanavalin A-induced BALB/c mouse splenocytes assessed as T-cells activation at 10 uM after 24 hrs by FACS assay; type: functional; in short: as §3
[14] = Immunosuppressive activity in BALB/c mouse splenocytes assessed as inhibition of concanavalin A-induced cell proliferation at 1 uM after 48 hrs by MTT assay; type: functional; settings: Splenocyte; in short: as §1

Row | SMILES | inhibition at 30 µM (Splenocyte [1]) | inhibition at 100 µM [2] | inhibition at 30 µM [3] | cytotoxicity at 48 h, 30 µM [4] | Activity (T-cell [5]) | Activity (T-cell [6]) | inhibition at 1 µM (Splenocyte [7]) | Activity (T-cell [8]) | inhibition at 10 µM [9] | inhibition at 10 µM (Splenocyte [10]) | cytotoxicity at 48 h, 100 µM [11] | cytotoxicity at 48 h, 10 µM [12] | Activity (T-cell [13]) | inhibition at 1 µM [14]
1 | COc1cc(OC)c2c(OC(=O)c3ccccc3I)ccnc2c1 | 87.1% | 93% | 90.6% | 26.5% | 93.1% | 83.23% | 8.2% | 91.87% | 63% | 47.5% | 54.7% | 14.3% | 90.04% | 
2 | COc1cc(OC)c2c(OC(=O)c3ccccc3Cl)ccnc2c1 | 52% | 89.8% | 73.7% | 6.6% | 95.63% | 90.86% | 4.3% | 92.8% | 46.1% | 37.9% | 39.8% | 2.9% | 93.1% | 
3 | COc1cc(OC)c2c(OC(=O)c3c(Cl)cccc3Cl)ccnc2c1 | 99.2% | 94.3% | 94.6% | 52.7% | 92.96% | 19.41% | 34.7% | 88.8% | 94% | 97.8% | 83.4% | 10.9% | 59.64% | 
4 | COc1cc(OC)c2c(OC(=O)c3cc(Cl)cc(Cl)c3)ccnc2c1 |  | 7.9% | 5.1% | 10.7% |  |  |  |  | 3.9% |  | 7.2% | 3.4% |  | 
5 | COc1cc(OC)c2c(OC(=O)c3cc([N+](=O)[O-])cc([N+](=O)[O-])c3)ccnc2c1 |  | 5.6% | 5.1% | 9.5% |  |  |  |  | 6.3% |  | 13.4% | 3.4% |  | 
6 | COc1cc(OC)c2c(OC(=O)c3ccc(I)cc3)ccnc2c1 |  | 91.3% | 47.2% | 6.6% |  |  |  |  | 26.4% |  | 23.4% | 6% |  | 
7 | COC(=O)c1ccc(C(=O)Oc2ccnc3cc(OC)cc(OC)c23)cc1 |  | 91.4% | 27.8% | 2.2% |  |  |  |  | 15.7% |  | 23.6% | 6.6% |  | 
8 | COc1cc(OC)c2c(OC(=O)c3ccc(Cl)cc3Cl)ccnc2c1 |  | 79.2% | 62.3% | 20.8% |  |  |  |  | 35.3% |  | 22.7% | 16.5% |  | 
9 | COc1cc(OC)c2c(OC(=O)c3cccc([N+](=O)[O-])c3)ccnc2c1 |  | 82.8% | 42% | 8.1% |  |  |  |  | 18.8% |  | 12.2% | 3.3% |  | 
10 | COc1cc(OC)c2c(OC(=O)c3ccccc3[N+](=O)[O-])ccnc2c1 | 64.6% | 90.5% | 75.2% | 32% | 94.79% | 86.19% | 10.2% | 94.01% | 38.6% | 21.1% | 33.4% | 10.7% | 92.75% | 
11 | COc1cc(OC)c2c(OC(=O)c3ccccc3C)ccnc2c1 | 94.6% | 92.2% | 91.4% | 53.9% | 93.81% | 75.65% | 2.2% | 92.54% | 70.3% | 55.4% | 64% | 9.4% | 85.45% | 
12 | COc1cc(OC)c2c(OC(=O)c3ccccc3OC)ccnc2c1 |  | 85.3% | 35.2% | 17.6% |  |  |  |  | 11.3% |  | 47.9% | 10.3% |  | 
13 | COc1cc(OC)c2c(OC(=O)c3ccccc3Br)ccnc2c1 | 85.4% | 93.3% | 85.7% | 22.5% | 94.92% | 86.21% | 4.8% | 93.23% | 51.2% | 42% | 29.2% | 9.8% | 93.63% | 
14 | COc1cc(OC)c2c(OC(=O)c3cccc(Br)c3)ccnc2c1 |  | 91% | 48.8% | 1.7% |  |  |  |  | 16.9% |  | 21% | 1.7% |  | 
15 | COc1cc(OC)c2c(OC(=O)c3ccccc3F)ccnc2c1 |  | 31% | 14.3% | 12.8% |  |  |  |  | 9.3% |  | 19.5% | 7.7% |  | 
16 | COc1cc(OC)c2c(OC(=O)c3ccc(Br)cc3)ccnc2c1 |  | 48.2% | 17.5% | 7.3% |  |  |  |  | 9.2% |  | 20.7% | 8.6% |  | 
17 | COc1cc(OC)c2c(OC(=O)c3cc(Br)cc(Br)c3)ccnc2c1 |  | 12.1% | 10% | 9.4% |  |  |  |  | 6.4% |  | 6.3% | 5.5% |  | 
18 | COc1cc(OC)c2c(OC(=O)c3cccc(I)c3)ccnc2c1 |  | 85.2% | 50.5% | 5.6% |  |  |  |  | 24.7% |  | 11.6% | 3% |  | 
19 | COc1ccc(C(=O)Oc2ccnc3cc(OC)cc(OC)c23)cc1 |  | 17.7% | 11% | 11.3% |  |  |  |  | 7.8% |  | 13.4% | 8.2% |  | 
20 | COc1cc(OC)c2c(OS(=O)(=O)c3ccc(C)cc3)ccnc2c1 | 98.9% | 94.2% | 94.7% | 5.4% | 85.74% | 13.7% | 12.9% | 81.66% | 82.3% | 87.7% | 13.2% | 6.2% | 68.39% | 
21 | COc1cc(OC)c2c(OC(=O)c3ccc([N+](=O)[O-])cc3)ccnc2c1 |  | 64% | 34.1% | 11.1% |  |  |  |  | 18.4% |  | 9.5% | 6% |  | 
22 | C/C=C/C[C@@H](C)[C@@H](O)[C@H]1C(=O)N[C@@H](CC)C(=O)N(C)CC(=O)N(C)[C@@H](CC(C)C)C(=O)N[C@@H](C(C)C)C(=O)N(C)[C@@H](CC(C)C)C(=O)N[C@@H](C)C(=O)N[C@H](C)C(=O)N(C)[C@@H](CC(C)C)C(=O)N(C)[C@@H](CC(C)C)C(=O)N(C)[C@@H](C(C)C)C(=O)N1C [CYCLOSPORINE] |  |  |  |  | 35.14% |  |  |  |  |  |  |  |  | 86.4%
